Data: ChEMBL document CHEMBL3286113, “New potent antibacterial oxazolidinone (MRX-I) with an improved class safety profile” (J Med Chem, 2014)
Converted amounts (≈) assume the structure as drawn. The source made the active and inactive calls. The rule behind the calls is not given here.

Columns and labels:
[1] = system: Rattus norvegicus; assay: Toxicity in female rat assessed as effect on reticulocyte count at 100 mg/kg/day, po bid administered for 4 weeks (reference value: 1.48%); format: organism-based; set-up: route oral; conditions: in vivo, 672 h
[2] = Tmax in po dosed dog; format: ADME, organism-based, Canis lupus familiaris; conditions: in vivo
[3] = Clastogenicity in CHL cells assessed as induction of structural chromosomal aberration at 25 to 200 ug/mL measured over 24 hrs in presence of metabolic activation; format: toxicity, cell-based, Cricetulus griseus; conditions: chinese hamster
Procedure, shortened: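 Chinese hamster lung cells scored for structural chromosome aberrations with or without metabolic activation. Exposure was 50–400 μg/mL over 6 h, or 25–200 μg/mL over 24 h.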

[4] = system: Streptococcus pneumoniae; assay: Antibacterial activity against penicillin intermediate-sensitive Streptococcus pneumoniae ATCC 49619 clinical isolate in po dosed mouse systemic infection model; format: functional; conditions: ATCC 49619, po
[5] = Half life in po dosed mouse; format: ADME, organism-based; conditions: in vivo
[6] = Cmax in human at 800 mg, po administered as single dose with meal measured on day 1; format: ADME, organism-based; set-up: dose 800 mg, route oral; conditions: in vivo
Procedure, shortened: (§1)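 Randomized, double-blind, placebo-controlled multiple-dose study in 32 healthy subjects, half male and half female. Each dose was taken with a meal, at 600 or 800 mg, 28 doses over 15 days. A single dose on days 1 and 15 gave full PK; BID (Q12h) dosing ran on days 2–14.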

[7] = AUC (0 to t) in female rat at 5 mg/kg, iv; format: ADME, organism-based; set-up: dose 5 mg/kg, route intravenous; conditions: plasma
Procedure, shortened: (§2)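 Rat PK by gender, with single oral doses of 5, 15 and 45 mg/kg and an iv dose of 5 mg/kg. Tmax, Cmax, T1/2 and AUC0−t were reported per gender.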

[8] = system: Staphylococcus aureus; assay: Antibacterial activity against Staphylococcus aureus measured after 5 serial passages; format: functional
[9] = system: Enterococcus faecalis; assay: Antibacterial activity against vancomycin-resistant Enterococcus faecalis isolate EFL 4041; format: functional
[10] = system: Rattus norvegicus; assay: Toxicity in female rat assessed as effect on WBC count at 20 mg/kg/day, po bid administered for 4 weeks (reference value: 3.66 x 10^9/L); format: organism-based; set-up: route oral; conditions: in vivo, 672 h
[11] = Half life in male rat at 15 mg/kg, po; format: ADME, organism-based; set-up: dose 15 mg/kg, route oral; conditions: in vivo
[12] = system: Streptococcus pneumoniae; assay: Antibacterial activity against penicillin-resistant Streptococcus pneumoniae isolate 0613 in po dosed mouse systemic infection model; format: functional; conditions: isolate 0613, po
[13] = system: Canis familiaris; assay: Dose normalized Cmax in po dosed dog; format: ADME, organism-based, Canis lupus familiaris; conditions: in vivo
[14] = Half life in female rat at 5 mg/kg, iv; format: ADME, organism-based; set-up: dose 5 mg/kg, route intravenous; conditions: in vivo
[15] = system: Homo sapiens; assay: Drug uptake in human at 600 to 800 mg, po administered as single dose with meal measured on day 1 and day 15; format: ADME, organism-based; conditions: in vivo; procedure, shortened: as §1
[16] = system: Rattus norvegicus; assay: Toxicity in rat assessed as rate of body weight gain at 100 mg/kg, po bid measured over 4 weeks of test period; format: organism-based; set-up: dose 100 mg/kg, route oral; conditions: in vivo, 672 h
[17] = system: Rattus norvegicus; assay: Acute toxicity in rat administered as single dose; format: organism-based; conditions: in vivo
[18] = system: Enterococcus; assay: Bacteriostatic activity against vancomycin-sensitive Enterococcus; format: functional
[19] = system: Homo sapiens; assay: Toxicity in human assessed as change in platelet count at 600 to 800 mg, po administered as single dose with meal on day 1 and day 15 followed by bid with meal on day 2 to day 14 measured during compound treatment; format: organism-based; conditions: in vivo
[20] = system: Rattus norvegicus; assay: Toxicity in female rat assessed as effect on hematocrit level at 200 to 300 mg/kg/day, po bid administered for 4 weeks (reference value: 39.08%); format: organism-based; set-up: route oral; conditions: in vivo, 672 h
[21] = system: Staphylococcus aureus; assay: Potency index, ratio of linezolid MIC90 to compound MIC90 for methicillin-resistant Staphylococcus aureus; format: functional
[22] = Half life in female rat at 15 mg/kg, po; format: ADME, organism-based; set-up: dose 15 mg/kg, route oral; conditions: in vivo
[23] = AUC (0 to 24 hrs) in human at 600 mg, po administered as single dose with meal measured on day 1; format: ADME, organism-based; set-up: time < 24 hr, dose 600 mg, route oral; conditions: plasma
Procedure, shortened: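 Randomized, double-blind, placebo-controlled multiple-dose study in 32 healthy subjects (half male, half female). Subjects took 28 oral doses of 600 or 800 mg over 15 days, each with a meal. A single dose was given on days 1 and 15 for full PK, and doses were given Q12h from day 2 to day 14. AUC0−24 was measured on days 1 and 15.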

[24] = system: Rattus norvegicus; assay: Toxicity in female rat assessed as effect on RBC count at 20 mg/kg/day, po bid administered for 4 weeks (reference value: 7.28 x 10^12/L); format: organism-based; set-up: route oral; conditions: in vivo, 672 h
[25] = system: Staphylococcus aureus; assay: Antibacterial activity against Staphylococcus aureus assessed as low frequency of spontaneous resistance; format: functional, organism-based
[26] = system: Staphylococcus aureus; assay: Antibacterial activity against methicillin-resistant Staphylococcus aureus isolate 0605 in mouse thigh infection model assessed as reduction of log10 CFU per thigh at 40 mg/kg, po; format: functional
[27] = system: Rattus norvegicus; assay: Toxicity in female rat assessed as effect on hemoglobin level at 20 mg/kg/day, po bid administered for 4 weeks (reference value: 141.8 g/L); format: organism-based; set-up: route oral; conditions: in vivo, 672 h
[28] = system: Enterococcus faecalis; assay: Antibacterial activity against vancomycin-sensitive Enterococcus faecalis ATCC 29212; format: functional
[29] = AUC (0 to t) in male rat at 15 mg/kg, po; format: ADME, organism-based; set-up: dose 15 mg/kg, route oral; conditions: plasma; procedure, shortened: as §2
[30] = system: Rattus norvegicus; assay: Toxicity in female rat assessed as effect on neutrophil count at 20 mg/kg/day, po bid administered for 4 weeks (reference value: 22.4%); format: organism-based; set-up: route oral; conditions: in vivo, 672 h
[31] = system: Rattus norvegicus; assay: Toxicity in female rat assessed as effect on platelet count at 20 mg/kg/day, po bid administered for 4 weeks (reference value: 654.6 x 10^9/L); format: organism-based; set-up: route oral; conditions: in vivo, 672 h
[32] = system: Staphylococcus aureus; assay: Antibacterial activity against Staphylococcus aureus measured after 6 serial passages; format: functional
[33] = system: Staphylococcus aureus; assay: Antibacterial activity against methicillin-sensitive Staphylococcus aureus ATCC 29213 in mouse thigh infection model assessed as reduction of log10 CFU per thigh at 5 mg/kg, po; format: functional
Procedure, shortened: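 Mouse thigh infection with S. aureus ATCC29213 (MSSA), 10 animals per dosing group. Oral doses were 5, 10, 20, 40 and 80 mg/kg. The read-out was log CFU per thigh after treatment, and the reduction (ΔLogCFU/thigh) was reported.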

[34] = Half life in po dosed dog; format: ADME, organism-based, Canis lupus familiaris; conditions: in vivo
[35] = biological target: Cytochrome P450 2D6 (Homo sapiens, UniProt P10635); assay: Inhibition of CYP2D6 (unknown origin) at 1 to 200 uM; format: ADME
Sequence of Cytochrome P450 2D6 (P10635 whole entry): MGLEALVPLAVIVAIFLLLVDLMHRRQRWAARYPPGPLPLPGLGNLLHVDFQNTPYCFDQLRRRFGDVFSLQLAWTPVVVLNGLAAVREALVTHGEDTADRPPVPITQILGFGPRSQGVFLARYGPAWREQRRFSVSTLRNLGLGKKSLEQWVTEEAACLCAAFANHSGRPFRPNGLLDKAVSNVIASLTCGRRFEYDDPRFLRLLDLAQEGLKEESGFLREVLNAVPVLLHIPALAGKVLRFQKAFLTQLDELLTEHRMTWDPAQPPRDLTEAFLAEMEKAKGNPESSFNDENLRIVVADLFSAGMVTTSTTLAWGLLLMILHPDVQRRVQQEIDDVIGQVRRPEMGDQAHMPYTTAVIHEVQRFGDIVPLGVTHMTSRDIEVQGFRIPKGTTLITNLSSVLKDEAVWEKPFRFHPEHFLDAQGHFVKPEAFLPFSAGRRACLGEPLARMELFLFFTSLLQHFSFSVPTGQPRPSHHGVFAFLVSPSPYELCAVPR

[36] = Tmax in human at 800 mg, po administered as single dose with meal measured on day 1; format: ADME, organism-based; conditions: in vivo
Procedure, shortened: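 Randomized, double-blind, placebo-controlled multiple-dose study in 32 healthy subjects, half male and half female. Dosing was 600 or 800 mg orally with a meal, 28 doses over 15 days. A single dose was given on days 1 and 15 for full PK, with Q12h (BID) dosing on days 2−14.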

[37] = AUC (0 to t) in male rat at 5 mg/kg, iv; format: ADME, organism-based; set-up: dose 5 mg/kg, route intravenous; conditions: plasma; procedure, shortened: as §2
[38] = system: Rattus norvegicus; assay: Toxicity in female rat assessed as effect on hematocrit level at 20 mg/kg/day, po bid administered for 4 weeks (reference value: 39.08%); format: organism-based; set-up: route oral; conditions: in vivo, 672 h
[39] = Elimination half life in fasted human at 600 mg, po administered as single dose; format: ADME, organism-based; conditions: in vivo, read-out: beta t1/2 (converted)
Procedure, shortened: (§3)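 Healthy volunteers (12; six of each sex) in a three-period Latin-square crossover. Each received single oral doses of 300, 600 and 900 mg under fasting conditions, with a 1-week washout between doses. Parameters from a noncompartmental model.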

[40] = Cmax in fasted human at 300 mg, po administered as single dose; format: ADME, organism-based; set-up: dose 300 mg, route oral; conditions: in vivo; procedure, shortened: as §3

O=C1C=CN(c2c(F)cc(N3C[C@H](CNc4ccon4)OC3=O)c(F)c2F)CC1 [CONTEZOLID]
Activity [1]: 1.46%
Tmax [2]: 0.5 h
Activity [3]: Non-toxic
ED50 [4]: 8.1 mg/kg
half-life [5]: 1 h
Cmax [6]: 27800 ng/mL
AUC(0-t) [7]: 25200 ng·h/mL
MIC [8]: 2 µg/mL (≈ 4.9 µM)
MIC [9]: 1 µg/mL (≈ 2.45 µM)
Activity [10]: 4.5 ×10⁹ /L
half-life [11]: 1.18 h
ED50 [12]: 10.5 mg/kg
Cmax/dose [13]: 259 ng/mL/(mg/kg)
half-life [14]: 1.51 h
Drug uptake [15]: Not Active
Activity [16]: Non-toxic
Activity [17]: 5000 mg/kg
MIC50 [18]: 1 µg/mL (≈ 2.45 µM)
MIC90 [18]: 1 µg/mL (≈ 2.45 µM)
Activity [19]: Non-toxic
Activity [20]: 30.6%
Ratio [21]: 2
half-life [22]: 1.47 h
AUC(0-t) at 24 h [23]: 68600 ng·h/mL
Activity [24]: 6.82 ×10¹² /L
Activity [25]: Active
deltalog10CFU [26]: 4.13
Activity [27]: 137.8 g/L
MIC [28]: 1 µg/mL (≈ 2.45 µM)
AUC(0-t) [29]: 34300 ng·h/mL
Activity [30]: 15.4%
Activity [31]: 638.2 ×10⁹ /L
MIC [32]: 2 µg/mL (≈ 4.9 µM)
deltalog10CFU [33]: 0.95
half-life [34]: 3 h
inhibition (INH) [35]: Not Active
Tmax [36]: 0.85 h
AUC(0-t) [37]: 12900 ng·h/mL
Activity [38]: 37.16%
half-life [39]: 3.31 h
Cmax [40]: 8070 ng/mL
